In ChEMBL document CHEMBL1157378, “Role for cell density in antifungal drug resistance in Candida albicans biofilms” (2007):
Values after ≈ are worked out from the molar mass of the structure shown. Active and inactive are the calls of the source. No cut-off for these calls is given here.

Tests used:
[1] = system: Candida albicans; test: Antimicrobial activity against Chk1 deficient Candida albicans CHK21 dissociated biofilms at cell density of 10^8 cells/ml after 48 hrs by XTT assay; assay type: functional; settings: CHK21, 48 h
In short: (§1)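 Polystyrene-well biofilms (48 h, 37°C) washed, then broken up in 100 µl RPMI by scraping and aspiration. Cells used undiluted (about 2 x 10^8 cells/ml equivalent) or adjusted by A600 against a hemacytometer-calibrated yeast standard curve. Drug exposure at 37°C for 48 h (caspofungin 24 h), then XTT/menadione read at 490 nm.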

[2] = system: Candida albicans; test: Antimicrobial activity against Candida albicans FH1 dissociated biofilms at cell density of 10^3 cells/ml after 48 hrs by XTT assay; assay type: functional; settings: FH1, 48 h; in short: as §1
[3] = system: Candida albicans; test: Antimicrobial activity against Chk1 deficient Candida albicans CHK21 dissociated biofilms at cell density of 10^3 cells/ml after 48 hrs by XTT assay; assay type: functional; settings: CHK21, 48 h; in short: as §1
[4] = system: Candida albicans; test: Antimicrobial activity against Cdr1, Cdr2 and Mdr1 deficient Candida albicans DSY1050 intact biofilms after 48 hrs by XTT assay; assay type: functional; settings: DSY1050, 48 h
In short: (§2)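 Biofilm seeded at 1 x 10^6 cells/ml in RPMI in polystyrene microtiter wells and grown 48 h at 37°C in a moist chamber. Washed once and drug added to the same well (twofold dilutions, 1,024 to 0.0313 µg/ml) for 48 h at 37°C (caspofungin 24 h). Read-out: XTT/menadione reduction at 490 nm.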

[5] = system: Candida albicans; test: Antimicrobial activity against Candida albicans intact biofilms; assay type: functional
In short: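 Biofilm formed in polystyrene wells from 1 x 10^6 cells/ml, 48 h at 37°C in MOPS-buffered RPMI 1640, washed once. Intact biofilm exposed in the same well to twofold serial drug dilutions (1,024 to 0.0313 µg/ml) at 37°C for 48 h (caspofungin 24 h), with drug-free controls. Metabolic activity measured by XTT plus 1 µM menadione, absorbance at 490 nm.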

[6] = system: Candida albicans; test: Antimicrobial activity against Candida albicans SC5314 at planktonic cell density of 10^3 cells/ml after 48 hrs by XTT assay; assay type: functional; settings: SC5314, 48 h
In short: (§3)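 YNB-grown yeast (50 mM glucose, room temperature, shaken, to ~2 x 10^8 cells/ml) washed into MOPS-buffered RPMI 1640 with L-glutamine and set to the stated density. Exposed to twofold serial drug dilutions (1,024 to 0.0313 µg/ml) at 37°C, 48 h (caspofungin 24 h), with drug-free controls. Read-out: XTT (0.5 g/liter) plus 1 µM menadione, formazan at 490 nm.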

[7] = system: Candida albicans; test: Antimicrobial activity against Candida albicans disaggregated biofilms; assay type: functional
In short: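 Biofilm grown 48 h at 37°C in RPMI (MOPS-buffered) on polystyrene wells from 1 x 10^6 cells/ml, washed, then dissociated by scraping/aspiration in 100 µl. Used undiluted (about 2 x 10^8 cells/ml) or diluted to about 2 x 10^3 cells/ml. Twofold drug dilutions (1,024 to 0.0313 µg/ml) for 48 h at 37°C (caspofungin 24 h). Read-out is XTT/menadione reduction at 490 nm.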

[8] = system: Candida albicans; test: Antimicrobial activity against Chk1 deficient Candida albicans CHK21 intact biofilms after 48 hrs by XTT assay; assay type: functional; settings: CHK21, 48 h; in short: as §2
[9] = system: Candida albicans; test: Antimicrobial activity against Candida albicans SC5314 dissociated biofilms grown on silicone-elastomer coated latex surface at cell density of 10^8 cells/ml at 0.25 to 8 ug/ml by XTT assay; assay type: functional, organism-based
In short: (§4)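 1-cm discs of denture acrylic, PVC catheter or silicone elastomer-coated latex catheter, ethylene-oxide sterilised. Seeded with 1 ml of 1 x 10^6 cells/ml, adhesion 90 min at 37°C, washed, grown 48 h at 37°C in RPMI. Biofilm scraped off, set to 1 x 10^3 or 1 x 10^8 cells/ml, exposed to fluconazole, read by XTT at 490 nm.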

[10] = system: Candida albicans; test: Antimicrobial activity against Candida albicans SC5314 at planktonic cell density of 10^8 cells/ml after 48 hrs by XTT assay; assay type: functional; settings: SC5314, 48 h; in short: as §3
[11] = system: Candida albicans; test: Antimicrobial activity against Candida albicans FH1 at planktonic cell density of 10^3 cells/ml after 48 hrs by XTT assay; assay type: functional; settings: FH1, 48 h; in short: as §3
[12] = system: Candida albicans; test: Antimicrobial activity against Candida albicans SC5314 dissociated biofilms grown on polyvinylchloride catheter surface at cell density of 10^3 cells/ml at 0.25 to 8 ug/ml by XTT assay; assay type: functional, organism-based; in short: as §4
[13] = system: Candida albicans; test: Antimicrobial activity against Chk1 deficient Candida albicans CHK21 at planktonic cell density of 10^8 cells/ml after 48 hrs by XTT assay; assay type: functional; settings: CHK21, 48 h; in short: as §3

OC(Cn1cncn1)(Cn1cncn1)c1ccc(F)cc1F [FLUCONAZOLE]
MIC80 [1]: > 64 µg/mL | MIC80 [2]: 2 µg/mL (≈ 6.53 µM) | MIC80 [3]: 0.125 µg/mL (≈ 0.408 µM) | MIC80 [4]: > 64 µg/mL | MIC [5]: > 1020 µg/mL | MIC80 [6]: 0.5 µg/mL (≈ 1.63 µM) | MIC [7]: 256 µg/mL (≈ 836 µM) | MIC80 [8]: > 64 µg/mL | Activity [9]: inactive | MIC80 [10]: > 256 µg/mL | MIC80 [11]: 4 µg/mL (≈ 13.1 µM) | Activity [12]: Active | MIC80 [13]: > 64 µg/mL
